From ChEMBL document CHEMBL4732249, “Design, synthesis and biological evaluation of 2-aminoquinazolin-4(3H)-one derivatives as potential SARS-CoV-2 and MERS-CoV treatments” (Bioorg Med Chem Lett, 2021)

Key:
[1] = tested on: SARS-CoV-2; experiment: Antiviral activity against SARS-CoV-2 infected in African green monkey Vero cells assessed as inhibition of viral infection by measuring nucleocapsid protein level by immunofluorescence microscopic analysis; format: functional, organism-based; details: Severe acute respiratory syndrome coronavirus 2, Vero
[2] = tested on: Vero; experiment: Cytotoxicity against African green monkey Vero cells assessed as reduction of cell viability by WST-1 assay; format: cell-based; details: chlorocebus sabaeus
[3] = Selective index, ratio of CC50 for African green monkey Vero cells to IC50 for SARS-CoV-2 infected in African green monkey Vero cells
[4] = tested on: Middle East respiratory syndrome-related coronavirus; experiment: Antiviral activity against MERS-CoV infected in African green monkey Vero cells assessed as inhibition of viral infection by measuring reduction in spike protein level by immunofluorescence microscopic analysis; format: functional, organism-based
[5] = Selective index, ratio of CC50 for African green monkey Vero cells to IC50 for MERS-CoV infected in African green monkey Vero cells
[6] = Stability in mouse microsomes assessed as as parent compound remaining after 30 mins; format: ADME, Microsome; details: read-out: Stabilty
Procedure, shortened: (§1)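 Liver microsomes from human, mouse and rat were used. The read-out is percent of parent compound remaining after 30 min incubation.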

[7] = Stability in rat microsomes assessed as as parent compound remaining after 30 mins; format: ADME, Microsome; details: read-out: Stabilty; procedure, shortened: as §1
[8] = Stability in human microsomes assessed as as parent compound remaining after 30 mins; format: ADME, Microsome; details: read-out: Stabilty; procedure, shortened: as §1
[9] = tested on: HFL1; experiment: Cytotoxicity against human HFL-1 cells; format: cell-based
[10] = Cytotoxicity against CHO-K1 cells; format: cell-based, Cricetulus griseus; details: chinese hamster
[11] = Cytotoxicity against mouse NCTC clone 929 cells; format: cell-based
[12] = Cytotoxicity against mouse NIH3T3 cells; format: cell-based
[13] = target: hERG (KCNH2) (Homo sapiens, UniProt Q12809); experiment: Inhibition of human ERG at 10 uM relative to control
[14] = Protein binding in rat plasma at 5 uM; format: ADME, cell-free
[15] = target: T1, CYP1A2 (Homo sapiens, UniProt P05177); experiment: Inhibition of CYP1A2 (unknown origin) at 10 uM relative to control; format: ADME
T1 sequence (P05177 whole entry): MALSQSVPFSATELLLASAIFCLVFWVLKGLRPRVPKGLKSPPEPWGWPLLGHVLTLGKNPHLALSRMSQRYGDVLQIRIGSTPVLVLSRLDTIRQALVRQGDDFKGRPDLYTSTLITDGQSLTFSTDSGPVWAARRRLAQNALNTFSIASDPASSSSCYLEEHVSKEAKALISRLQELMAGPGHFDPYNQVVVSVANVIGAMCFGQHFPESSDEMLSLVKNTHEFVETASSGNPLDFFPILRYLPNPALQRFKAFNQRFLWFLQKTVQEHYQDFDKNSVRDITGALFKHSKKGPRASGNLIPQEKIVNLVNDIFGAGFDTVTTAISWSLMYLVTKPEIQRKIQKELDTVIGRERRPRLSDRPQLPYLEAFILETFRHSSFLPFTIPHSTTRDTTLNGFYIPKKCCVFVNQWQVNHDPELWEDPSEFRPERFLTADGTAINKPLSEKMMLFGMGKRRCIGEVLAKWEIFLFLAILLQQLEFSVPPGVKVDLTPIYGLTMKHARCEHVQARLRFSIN

[16] = target: CYP2C9 (Homo sapiens, UniProt P11712); experiment: Inhibition of CYP2C9 (unknown origin) at 10 uM relative to control; format: ADME
[17] = target: CYP2C19 (Homo sapiens, UniProt P33261); experiment: Inhibition of CYP2C19 (unknown origin) at 10 uM relative to control; format: ADME
[18] = target: CYP2D6 (Homo sapiens, UniProt P10635); experiment: Inhibition of CYP2D6 (unknown origin) at 10 uM relative to control; format: ADME
[19] = target: CYP3A4 (Homo sapiens, UniProt P08684); experiment: Inhibition of CYP3A4 (unknown origin) at 10 uM relative to control; format: ADME
[20] = Tmax in rat at 10 mg/kg, po; format: ADME, organism-based; details: in vivo
Procedure, shortened: (§2)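 Rats were dosed orally at 10 mg/kg. Values are the mean of experiments using three rats.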

[21] = Half life in rat at 10 mg/kg, po; format: ADME, organism-based; details: in vivo; procedure, shortened: as §2
[22] = AUC in rat at 10 mg/kg, po; format: ADME, organism-based; parameters: dose 10 mg/kg; details: in vivo; procedure, shortened: as §2
[23] = Oral bioavailability in rat at 10 mg/kg; format: ADME, organism-based; details: in vivo
Procedure, shortened: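 Rats received oral dosing at 10 mg/kg alongside intravenous dosing at 2 mg/kg. Values are the mean of experiments using three rats.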

[24] = Half life in rat at 5 mg/kg, iv; format: ADME, organism-based; details: in vivo
[25] = AUC in rat at 5 mg/kg, iv; format: ADME, organism-based; parameters: dose 5 mg/kg; details: in vivo
[26] = Clearance in rat at 5 mg/kg, iv; format: ADME, organism-based; details: in vivo
[27] = Volume of distribution at steady state in rat at 5 mg/kg, iv; format: ADME, organism-based; details: in vivo, read-out: Vdss

Chain of CYP2C19 (P33261 whole entry): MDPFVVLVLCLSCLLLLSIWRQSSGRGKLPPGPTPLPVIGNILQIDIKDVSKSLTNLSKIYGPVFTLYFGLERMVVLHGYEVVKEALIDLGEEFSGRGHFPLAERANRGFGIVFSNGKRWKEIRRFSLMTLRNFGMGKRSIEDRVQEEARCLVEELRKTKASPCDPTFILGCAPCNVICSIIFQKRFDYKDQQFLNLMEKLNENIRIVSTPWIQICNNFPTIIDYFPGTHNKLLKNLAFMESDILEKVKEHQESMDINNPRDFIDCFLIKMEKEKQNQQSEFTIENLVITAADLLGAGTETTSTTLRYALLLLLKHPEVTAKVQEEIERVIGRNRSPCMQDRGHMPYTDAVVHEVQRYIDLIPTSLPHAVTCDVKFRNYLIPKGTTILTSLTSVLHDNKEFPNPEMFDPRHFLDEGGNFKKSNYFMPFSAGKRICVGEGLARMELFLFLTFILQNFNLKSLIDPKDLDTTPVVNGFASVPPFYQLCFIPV
Chain of CYP3A4 (P08684 whole entry): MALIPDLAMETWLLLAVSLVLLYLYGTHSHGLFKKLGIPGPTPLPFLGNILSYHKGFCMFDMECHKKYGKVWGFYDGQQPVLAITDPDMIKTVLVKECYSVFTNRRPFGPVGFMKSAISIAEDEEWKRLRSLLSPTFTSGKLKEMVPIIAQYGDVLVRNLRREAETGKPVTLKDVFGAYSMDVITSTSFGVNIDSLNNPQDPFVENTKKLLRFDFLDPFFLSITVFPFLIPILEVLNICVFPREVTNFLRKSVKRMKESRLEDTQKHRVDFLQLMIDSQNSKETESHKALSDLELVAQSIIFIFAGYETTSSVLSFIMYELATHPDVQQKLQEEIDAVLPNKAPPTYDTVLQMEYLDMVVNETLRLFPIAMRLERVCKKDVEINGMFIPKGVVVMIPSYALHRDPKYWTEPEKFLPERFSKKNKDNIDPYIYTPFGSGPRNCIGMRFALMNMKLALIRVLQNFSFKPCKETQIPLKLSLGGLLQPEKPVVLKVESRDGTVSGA
Chain of CYP2D6 (P10635 whole entry): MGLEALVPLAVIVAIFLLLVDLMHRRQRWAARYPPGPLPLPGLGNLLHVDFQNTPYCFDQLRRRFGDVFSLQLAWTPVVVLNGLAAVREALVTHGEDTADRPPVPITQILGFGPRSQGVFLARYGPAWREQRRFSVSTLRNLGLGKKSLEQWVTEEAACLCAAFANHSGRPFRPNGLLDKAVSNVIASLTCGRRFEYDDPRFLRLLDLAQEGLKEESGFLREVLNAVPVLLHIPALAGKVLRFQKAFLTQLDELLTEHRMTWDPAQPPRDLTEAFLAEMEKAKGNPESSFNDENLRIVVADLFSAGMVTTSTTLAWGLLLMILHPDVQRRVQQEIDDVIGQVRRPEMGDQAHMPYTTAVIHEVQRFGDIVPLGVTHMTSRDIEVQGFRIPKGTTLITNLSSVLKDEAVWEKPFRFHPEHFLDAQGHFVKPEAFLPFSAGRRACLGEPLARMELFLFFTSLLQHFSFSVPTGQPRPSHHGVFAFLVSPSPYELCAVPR
Chain of CYP2C9 (P11712 whole entry): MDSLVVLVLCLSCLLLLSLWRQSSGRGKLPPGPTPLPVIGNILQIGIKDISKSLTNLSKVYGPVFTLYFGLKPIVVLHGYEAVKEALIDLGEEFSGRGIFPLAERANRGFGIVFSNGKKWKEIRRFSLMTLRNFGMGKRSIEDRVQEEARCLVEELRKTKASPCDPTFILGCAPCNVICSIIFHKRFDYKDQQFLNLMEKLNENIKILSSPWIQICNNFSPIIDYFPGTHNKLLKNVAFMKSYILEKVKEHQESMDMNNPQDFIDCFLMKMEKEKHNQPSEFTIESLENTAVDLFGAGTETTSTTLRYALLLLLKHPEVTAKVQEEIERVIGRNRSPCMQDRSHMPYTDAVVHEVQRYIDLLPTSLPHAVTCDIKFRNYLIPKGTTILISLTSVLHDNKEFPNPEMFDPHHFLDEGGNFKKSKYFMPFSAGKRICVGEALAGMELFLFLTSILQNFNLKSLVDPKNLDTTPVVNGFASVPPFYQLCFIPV
Chain of hERG (KCNH2) (Q12809 whole entry): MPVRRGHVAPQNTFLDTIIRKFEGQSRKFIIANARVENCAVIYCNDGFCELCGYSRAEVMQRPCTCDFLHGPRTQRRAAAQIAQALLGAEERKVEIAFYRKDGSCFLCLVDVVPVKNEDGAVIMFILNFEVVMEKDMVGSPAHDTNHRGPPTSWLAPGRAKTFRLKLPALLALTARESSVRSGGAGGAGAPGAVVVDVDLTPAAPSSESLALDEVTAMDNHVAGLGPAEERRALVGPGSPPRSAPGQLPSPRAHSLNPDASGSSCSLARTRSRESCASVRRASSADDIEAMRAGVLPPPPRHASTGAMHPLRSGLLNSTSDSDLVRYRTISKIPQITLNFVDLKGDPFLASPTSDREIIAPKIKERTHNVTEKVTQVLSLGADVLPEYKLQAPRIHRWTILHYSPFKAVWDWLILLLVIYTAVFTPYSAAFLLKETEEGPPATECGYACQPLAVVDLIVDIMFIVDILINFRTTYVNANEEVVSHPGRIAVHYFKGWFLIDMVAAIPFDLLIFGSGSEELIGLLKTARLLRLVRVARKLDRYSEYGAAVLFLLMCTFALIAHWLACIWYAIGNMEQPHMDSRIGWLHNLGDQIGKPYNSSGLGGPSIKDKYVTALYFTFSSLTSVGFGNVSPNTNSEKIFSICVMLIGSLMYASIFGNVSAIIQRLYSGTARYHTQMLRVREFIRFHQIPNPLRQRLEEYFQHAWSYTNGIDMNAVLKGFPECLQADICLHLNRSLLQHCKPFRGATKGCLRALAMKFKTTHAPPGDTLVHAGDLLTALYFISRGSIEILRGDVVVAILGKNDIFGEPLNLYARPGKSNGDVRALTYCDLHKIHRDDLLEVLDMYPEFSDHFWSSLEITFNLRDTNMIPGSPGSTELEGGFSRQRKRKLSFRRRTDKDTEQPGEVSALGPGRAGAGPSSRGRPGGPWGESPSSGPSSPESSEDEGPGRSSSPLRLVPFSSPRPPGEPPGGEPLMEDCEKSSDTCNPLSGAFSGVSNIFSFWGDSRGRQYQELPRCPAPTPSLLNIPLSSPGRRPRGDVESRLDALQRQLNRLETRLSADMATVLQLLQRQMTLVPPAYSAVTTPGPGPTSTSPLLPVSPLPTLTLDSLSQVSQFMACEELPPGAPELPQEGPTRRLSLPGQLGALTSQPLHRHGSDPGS

COc1cccc(Nc2nc3cc(Cl)ccc3c(=O)[nH]2)c1
IC50 [1]: 11 µM
CC50 [2]: > 25 µM
Ratio CC50/IC50 [3]: 2.3

O=c1[nH]c(Nc2cc(F)cc(F)c2)nc2c(Cl)ccc(Cl)c12
IC50 [1]: 0.33 µM
CC50 [2]: > 25 µM
Ratio CC50/IC50 [3]: 76
IC50 [4]: 0.79 µM
Ratio CC50/IC50 [5]: 31

O=c1[nH]c(Nc2cc(F)cc(F)c2)nc2c(Cl)c(Cl)ccc12
IC50 [1]: 0.25 µM
CC50 [2]: > 25 µM
Ratio CC50/IC50 [3]: 98
IC50 [4]: 0.83 µM
Ratio CC50/IC50 [5]: 30

O=c1[nH]c(Nc2cc(F)cc(F)c2)nc2cc(O)ccc12
IC50 [1]: > 25 µM
CC50 [2]: > 25 µM
Ratio CC50/IC50 [3]: 1

O=c1[nH]c(Nc2cc(F)cc(F)c2)nc2cc(Cl)ccc12
IC50 [1]: 0.24 µM
CC50 [2]: ≥ 18 µM
Ratio CC50/IC50 [3]: 74
IC50 [4]: 0.39 µM
Ratio CC50/IC50 [5]: 65

COC(=O)c1cccc(Nc2nc3cc(Cl)ccc3c(=O)[nH]2)c1
IC50 [1]: 8.8 µM
CC50 [2]: > 25 µM
Ratio CC50/IC50 [3]: 2.8

O=c1[nH]c(N2CCCCC2)nc2cc(Cl)ccc12
IC50 [1]: > 25 µM
CC50 [2]: > 25 µM
Ratio CC50/IC50 [3]: 1

Cc1cc(C)c2nc(Nc3cc(F)cc(F)c3)[nH]c(=O)c2c1
IC50 [1]: > 25 µM
CC50 [2]: > 25 µM
Ratio CC50/IC50 [3]: 1

O=c1[nH]c(Nc2ccccc2F)nc2cc(Cl)ccc12
IC50 [1]: > 25 µM
CC50 [2]: > 25 µM
Ratio CC50/IC50 [3]: 1

Cc1cc(C)c2nc(Nc3cc(Cl)cc(Cl)c3)[nH]c(=O)c2c1
IC50 [1]: > 25 µM
CC50 [2]: > 25 µM
Ratio CC50/IC50 [3]: 1

O=c1[nH]c(Nc2ccc(F)cc2F)nc2cc(Cl)ccc12
IC50 [1]: > 25 µM
CC50 [2]: > 25 µM
Ratio CC50/IC50 [3]: 1

CC(C)Nc1nc2cc(Cl)ccc2c(=O)[nH]1
IC50 [1]: > 25 µM
CC50 [2]: > 25 µM
Ratio CC50/IC50 [3]: 1

O=c1[nH]c(Nc2cc(F)cc(F)c2)nc2cccc(O)c12
IC50 [1]: 0.47 µM
CC50 [2]: > 25 µM
Ratio CC50/IC50 [3]: 54
IC50 [4]: 1.1 µM
Ratio CC50/IC50 [5]: 22

O=c1[nH]c(Nc2cc(Cl)cc(Cl)c2)nc2cccc(O)c12
IC50 [1]: 0.15 µM
CC50 [2]: > 25 µM
Ratio CC50/IC50 [3]: 168
IC50 [4]: 1.02 µM
remaining at 0.5 h [6]: 42%
remaining at 0.5 h [7]: 54%
remaining at 0.5 h [8]: 55%
CC50 [9]: 9.6 µM
CC50 [10]: 28 µM
CC50 [11]: 27 µM
CC50 [12]: 60 µM
inhibition at 10 µM [13]: 28%
PPB [14]: 97%
inhibition at 10 µM [15]: 65%
inhibition at 10 µM [16]: 34%
inhibition at 10 µM [17]: 12%
inhibition at 10 µM [18]: 46%
inhibition at 10 µM [19]: 65%
Tmax [20]: 1 h
half-life [21]: 42 h
AUC [22]: 1.01 µg·h/mL
bioavailability [23]: 7.8%
half-life [24]: 9.2 h
AUC [25]: 6.5 µg·h/mL
clearance [26]: 0.67 L/h/kg
Vd [27]: 6.8 L/kg
Ratio CC50/IC50 [5]: 25

O=c1[nH]c(Nc2cccc(F)c2)nc2cc(Cl)ccc12
IC50 [1]: 1.4 µM
CC50 [2]: > 25 µM
Ratio CC50/IC50 [3]: 18

Nc1ccc2c(=O)[nH]c(Nc3cc(Cl)cc(Cl)c3)nc2c1
IC50 [1]: > 25 µM
CC50 [2]: > 25 µM
Ratio CC50/IC50 [3]: 1

O=c1[nH]c(NCC2CCCCC2)nc2cc(Cl)ccc12
IC50 [1]: 14 µM
CC50 [2]: > 25 µM
Ratio CC50/IC50 [3]: 1.7

O=c1[nH]c(Nc2ccc(Cl)cc2Cl)nc2cc(Cl)ccc12
IC50 [1]: > 25 µM
CC50 [2]: > 25 µM
Ratio CC50/IC50 [3]: 1

N#Cc1cccc(Nc2nc3cc(Cl)ccc3c(=O)[nH]2)c1
IC50 [1]: 1.7 µM
CC50 [2]: > 25 µM
Ratio CC50/IC50 [3]: 15
